Data set [1] has as its target Sodium-dependent dopamine transporter (Homo sapiens, UniProt Q01959). In words: Inhibition of human dopamine transporter.
Data set [2] is described as follows: Ratio of drug uptake in striatum to cerebellum of Sprague-Dawley rat at 37 MBq, iv treated 45 mins after DAT inhibitor GBR-12909 challenge measured after 15 mins. The data set is classed as ADME, organism-based. To be noted: in vivo, 0.25 h. In a few lines: (§1)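 Same male Sprague–Dawley rat, rescanned after baseline. GBR12909 1.5 mg/kg given 45 min before a second 37 MBq tracer dose. Dynamic acquisition for 60 min, started at injection. Read-out is the striatum/cerebellum radioactivity-concentration ratio at the 15, 30 and 60 min time frames.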

Data set [3] has as its system Striatum. In words: Drug uptake in Sprague-Dawley rat striatum assessed per cm'3 at 37 MBq, iv treated 45 mins after DAT inhibitor GBR-12909 challenge measured after 30 mins. The data set is classed as ADME, organism-based. To be noted: in vivo, 0.5 h. Summed up: (§2)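 This was the same rat after its baseline scan. It was pretreated with 1.5 mg/kg GBR12909 45 min before a second 37 MBq tracer injection, and dynamic PET acquisition ran 60 min from injection. Striatal uptake was given as %ID per cm³ for the 15, 30 and 60 min time-frames.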

For data set [4], the system named is Striatum. As to the kind of experiment: Drug uptake in Sprague-Dawley rat striatum assessed per cm'3 at 37 MBq, iv after 15 mins. Conditions: in vivo, 0.25 h. The data set is classed as ADME, organism-based. Summed up: (§3)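 Baseline small-animal PET in one male Sprague–Dawley rat: 37 MBq (1 mCi) tracer injected, and full dynamic acquisition started at injection and ran 60 min. Images were reconstructed and coregistered with MRI. Striatal uptake was given as %ID per cm³ for the 15, 30 and 60 min time-frames.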

In data set [5] the test system is Striatum. As to the kind of experiment: Drug uptake in Sprague-Dawley rat striatum assessed per cm'3 at 37 MBq, iv treated 45 mins after DAT inhibitor GBR-12909 challenge measured after 60 mins. Conditions: in vivo, 1 h. The data set is classed as ADME, organism-based. In a few lines:
as §2

In data set [6] the test system is Striatum. In words: Drug uptake in Sprague-Dawley rat striatum assessed as reduction of striatal binding potential at 37 MBq, iv treated 45 mins after DAT inhibitor GBR-12909 challenge measured after 15 mins. It counts as ADME, organism-based. Also on record: scale not given: the % may be the effect or the level left. Conditions: in vivo, 0.25 h. In a few lines:
(§4)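 The same animal then received 1.5 mg/kg GBR12909 45 min before a second 37 MBq dose, followed by another 60 min scan. Striatal binding potential was read for the 15, 30 and 60 min time-frames, and the reduction was expressed in %.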

Data set [7] has as its system Striatum. In words: Drug uptake in Sprague-Dawley rat striatum assessed per cm'3 at 37 MBq, iv treated 45 mins after DAT inhibitor GBR-12909 challenge measured after 15 mins. It counts as ADME, organism-based. To be noted: in vivo, 0.25 h. Summed up: as §2
Data set [8] can be described thus: Ratio of drug uptake in striatum to cerebellum of Sprague-Dawley rat at 37 MBq, iv after 15 mins. The data set is classed as ADME, organism-based. To be noted: in vivo, 0.25 h. In a few lines:
(§5)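 Male Sprague–Dawley rat, baseline small-animal PET. Tracer given at 37 MBq (1 mCi), specific activity 67 GBq/µmol. Full dynamic scan for 60 min, acquisition starting with tracer injection. Read-out is the striatum/cerebellum radioactivity-concentration ratio, taken at the 15, 30 and 60 min time frames.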

The subject of data set [9] is Striatum. As to the kind of experiment: Drug uptake in Sprague-Dawley rat striatum assessed per cm'3 at 37 MBq, iv after 60 mins. Conditions: in vivo, 1 h. It counts as ADME, organism-based. Summed up:
as §3

The nature of data set [10]: Ratio of drug uptake in striatum to cerebellum of Sprague-Dawley rat at 37 MBq, iv after 60 mins. The data set is classed as ADME, organism-based. Conditions: in vivo, 1 h. In a few lines: as §5
A short description of data set [11]: Ratio of drug uptake in striatum to cerebellum of Sprague-Dawley rat at 37 MBq, iv after 30 mins. The data set is classed as ADME, organism-based. Conditions: in vivo, 0.5 h. Summed up:
as §5

Data set [12] in a line: Ratio of drug uptake in striatum to cerebellum of Sprague-Dawley rat at 37 MBq, iv treated 45 mins after DAT inhibitor GBR-12909 challenge measured after 30 mins. It counts as ADME, organism-based. To be noted: in vivo, 0.5 h. In a few lines: as §1
Data set [13] concerns Striatum. As to the kind of experiment: Drug uptake in Sprague-Dawley rat striatum assessed per cm'3 at 37 MBq, iv after 4 mins. It counts as ADME, organism-based. To be noted: in vivo.
For data set [14], the system named is Striatum. As to the kind of experiment: Drug uptake in Sprague-Dawley rat striatum assessed as reduction of striatal binding potential at 37 MBq, iv treated 45 mins after DAT inhibitor GBR-12909 challenge measured after 30 mins. The data set is classed as ADME, organism-based. The arrangement: scale not given: the % may be the effect or the level left. Conditions: in vivo, 0.5 h. In a few lines: as §4

The nature of data set [15]: Ratio of drug uptake in striatum to cerebellum of Sprague-Dawley rat at 37 MBq, iv treated 45 mins after DAT inhibitor GBR-12909 challenge measured after 60 mins. The data set is classed as ADME, organism-based. To be noted: in vivo, 1 h. Summed up: as §1
In data set [16] the test system is Striatum. As to the kind of experiment: Drug uptake in Sprague-Dawley rat striatum assessed per cm'3 at 37 MBq, iv after 30 mins. The data set is classed as ADME, organism-based. To be noted: in vivo, 0.5 h. In a few lines:
as §3

For data set [17], the system named is Striatum. As to the kind of experiment: Drug uptake in Sprague-Dawley rat striatum assessed as reduction of striatal binding potential at 37 MBq, iv treated 45 mins after DAT inhibitor GBR-12909 challenge measured after 60 mins. To be noted: in vivo, 1 h. The data set is classed as ADME, organism-based. The arrangement: scale not given: the % may be the effect or the level left. In a few lines:
as §4

Each structure is given as a SMILES string.

The term IC50 denotes the concentration needed to halve the response being measured.

Sodium-dependent dopamine transporter, sequence (Q01959 whole entry): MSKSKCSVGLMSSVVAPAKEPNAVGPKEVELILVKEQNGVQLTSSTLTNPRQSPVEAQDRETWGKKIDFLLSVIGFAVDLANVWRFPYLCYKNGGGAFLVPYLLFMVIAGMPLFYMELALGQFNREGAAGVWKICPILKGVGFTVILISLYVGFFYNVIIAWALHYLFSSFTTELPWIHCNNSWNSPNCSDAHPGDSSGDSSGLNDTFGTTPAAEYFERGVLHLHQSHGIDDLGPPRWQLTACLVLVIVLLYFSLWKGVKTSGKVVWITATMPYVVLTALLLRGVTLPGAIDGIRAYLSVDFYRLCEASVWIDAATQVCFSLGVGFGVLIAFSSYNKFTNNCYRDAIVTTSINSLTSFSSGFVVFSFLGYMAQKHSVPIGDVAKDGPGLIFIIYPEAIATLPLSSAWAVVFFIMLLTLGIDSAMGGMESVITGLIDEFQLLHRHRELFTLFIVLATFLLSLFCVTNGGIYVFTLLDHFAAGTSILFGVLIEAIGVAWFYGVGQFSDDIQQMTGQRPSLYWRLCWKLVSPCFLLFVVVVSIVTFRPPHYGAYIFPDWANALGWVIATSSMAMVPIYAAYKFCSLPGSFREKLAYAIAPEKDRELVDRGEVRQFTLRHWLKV

As to `COC(=O)[C@H]1[C@@H](c2ccc(C)cc2)C[C@@H]2CC[C@H]1N2CC#CCF`, the concentration for half-maximal inhibition (IC50) in data set [1] was found to be 3 nM.

Regarding `Cc1ccc([C@H]2C[C@@H]3CC[C@H]([C@H]2C(=O)O[11CH3])N3CC#CCF)cc1`, the Ratio was determined as 1.25 in data set [2]; 2.4 in [8]; 5 in data set [10]; 3.6 in [11]; 1.67 in data set [12]; 1.61 in [15]. For the same compound, the Activity turned out to be 1.6 %ID in the data set with Striatum [3]; 2 %ID in the data set with Striatum [4]; 1.2 %ID in the data set on Striatum [5]; 32% in the data set on Striatum [6]; 2.1 %ID with Striatum [7]; 2.1 %ID with Striatum [9]. Further, the Activity in the data set with Striatum [14] turned out to be 41%; in the data set on Striatum [16], 2.1 %ID; in the data set with Striatum [17], 57%. Moreover, in the data set on Striatum [13], the Drug uptake is given as 2.22%.

The values are drawn from ChEMBL document CHEMBL1152377, “[(11)C]PR04.MZ, a promising DAT ligand for low concentration imaging: Synthesis, efficient (11)C-O-methylation and initial small animal PET studies” (Bioorg Med Chem Lett, 2009).
